No end group written: not given here.
Tested on: ARPE-19 cells
Assay: Cellular uptake of FITC-labelled peptides, confocal microscopy
Type: in vitro ADME, human
Conditions: 1 h, 37 °C, confocal microscopy (Fig. 2)
Summary of the method: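 ARPE-19 cells (DMEM/F-12 GlutaMAX, 10% FBS, 1% AA) were seeded at 2 × 10^5 cells/ml in chamber slides and grown two nights. FITC-labelled peptides were applied for 1 h at 37 °C, 5% CO2, in culture medium or in hypoxic HAIR solution (K-gluconate/Na-gluconate/NMDG-based, bicarbonate). Cells were then PBS-washed, fixed in 4% formaldehyde, DAPI-counterstained and imaged by confocal microscopy.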

KQIEIKKFK [Gap19]
cellular uptake in hypoxic ARPE-19 cells (HAIR solution (hypoxia), FITC-labelled Gap19 100 μM or XG19 5 μM): undetectable
cellular uptake in normal ARPE-19 cells (normal culture medium, FITC-labelled Gap19 100 μM): undetectable

From article PMC7223318 (Drug Delivery and Translational Research, 2020)
